Converted amounts (≈) assume the structure as drawn.

In ChEMBL document CHEMBL1122499, “Structural requirements of olefinic 5-substituted deoxyuridines for antiherpes activity” (1983) one finds MIC data, which are given here for 30 molecules.

For the first assay, the system named is Human alphaherpesvirus 1. In words: Antiviral activity against herpes simplex virus type 1 (HSV-1) determined in baby hamster kidney cells. The format is functional.
Conditions: not given
In outline:
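Microplaque reduction with HSV-1 strain S3. Serial 0.5 log virus dilutions were inoculated onto baby hamster kidney cell monolayers in microtiter plates for infectivity end-point titration. Compound was present in the overlay (Dulbecco-modified Eagle MEM, 10% donor calf serum, 0.5% carboxymethylcellulose). MIC was the lowest concentration that cut the virus infectivity end point by at least 1 log versus the untreated control.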
Molecule `O=c1[nH]c(=O)n([C@H]2C[C@H](O)[C@@H](CO)O2)cc1/C=C/Br` (stereo in doubt; 2) [BRIVUDINE] showed an MIC of 0.005 µg/mL (≈ 0.015 µM).

Turning to `O=c1[nH]c(=O)n([C@H]2C[C@H](O)[C@@H](CO)O2)cc1/C=C/Br` (stereo in doubt; 4) [BRIVUDINE], the MIC is 0.1 µg/mL (≈ 0.3 µM).

Still in this assay, the particulars now being: Human alphaherpesvirus 1; read-out: MIC.
`C/C=C/Cc1cn([C@H]2C[C@H](O)[C@@H](CO)O2)c(=O)[nH]c1=O.C/C=C\Cc1cn([C@H]2C[C@H](O)[C@@H](CO)O2)c(=O)[nH]c1=O`: the MIC was 10 µg/mL. The same measure, in the same setting: to `C/C(Br)=C/c1cn([C@H]2C[C@H](O)[C@@H](CO)O2)c(=O)[nH]c1=O.C/C(Br)=C\c1cn([C@H]2C[C@H](O)[C@@H](CO)O2)c(=O)[nH]c1=O` belongs 1 µg/mL; to `N#C/C=C/c1cn([C@H]2C[C@H](O)[C@@H](CO)O2)c(=O)[nH]c1=O`, greater than 25 µg/mL; to `CCC#Cc1cn([C@H]2C[C@H](O)[C@@H](CO)O2)c(=O)[nH]c1=O`, 10 µg/mL (≈ 35.7 µM). The same measure, in the same setting: the value for `CC#Cc1cn([C@H]2C[C@H](O)[C@@H](CO)O2)c(=O)[nH]c1=O` was 1 µg/mL (≈ 3.76 µM); that for `C/C=C/c1cn([C@H]2C[C@H](O)[C@@H](CO)O2)c(=O)[nH]c1=O` was 0.5 µg/mL (≈ 1.86 µM); that for `CCCCc1cn([C@H]2C[C@H](O)[C@@H](CO)O2)c(=O)[nH]c1=O` was 10 µg/mL (≈ 35.2 µM). The same measure, in the same setting: the value for `COC(=O)/C(C)=C/c1cn([C@H]2C[C@H](O)[C@@H](CO)O2)c(=O)[nH]c1=O` was greater than 100 µg/mL.

As to `COC(=O)/C=C(\C)c1cn([C@H]2C[C@H](O)[C@@H](CO)O2)c(=O)[nH]c1=O`, the MIC is greater than 100 µg/mL. In the case of `CC(C)(C)/C=C/c1cn([C@H]2C[C@H](O)[C@@H](CO)O2)c(=O)[nH]c1=O`, the MIC is greater than 10 µg/mL. For `CCC/C=C/c1cn([C@H]2C[C@H](O)[C@@H](CO)O2)c(=O)[nH]c1=O`, the MIC is greater than 100 µg/mL. The same measure, in the same setting: to `C/C=C(/C)c1cn([C@H]2C[C@H](O)[C@@H](CO)O2)c(=O)[nH]c1=O` belongs greater than 100 µg/mL; to `CC(C)=Cc1cn([C@H]2C[C@H](O)[C@@H](CO)O2)c(=O)[nH]c1=O`, greater than 50 µg/mL; to `C/C=C/c1cn([C@H]2C[C@H](O)[C@@H](CO)O2)c(=O)nc1N`, 50 µg/mL (≈ 187 µM). As to `CC/C=C/c1cn([C@H]2C[C@H](O)[C@@H](CO)O2)c(=O)[nH]c1=O`, the MIC was 0.5 µg/mL (≈ 1.77 µM). The same measure, in the same setting: to `C/C(=C\Cl)c1cn([C@H]2C[C@H](O)[C@@H](CO)O2)c(=O)[nH]c1=O` belongs greater than 100 µg/mL; to `CS/C=C/c1cn([C@H]2C[C@H](O)[C@@H](CO)O2)c(=O)[nH]c1=O`, 0.5 µg/mL (≈ 1.66 µM); to `C/C=C\c1cn([C@H]2C[C@H](O)[C@@H](CO)O2)c(=O)[nH]c1=O`, 100 µg/mL (≈ 373 µM). On the same count and under the same terms, to `C/C(=C\Br)c1cn([C@H]2C[C@H](O)[C@@H](CO)O2)c(=O)[nH]c1=O` belongs 0.1 µg/mL (≈ 0.288 µM). The same measure, in the same setting: the value for `CCCC/C=C/c1cn([C@H]2C[C@H](O)[C@@H](CO)O2)c(=O)[nH]c1=O` was greater than 100 µg/mL; that for `C/C=C/c1cn([C@H]2C[C@H](O)[C@@H](CO)O2)c(=O)[nH]c1=S` was 100 µg/mL (≈ 352 µM). Consider `C/C=C(\C)c1cn([C@H]2C[C@H](O)[C@@H](CO)O2)c(=O)[nH]c1=O`, for which the MIC is 50 µg/mL (≈ 177 µM). On the same count and under the same terms, the value for `C/C=C\c1cn([C@H]2C[C@H](O)[C@@H](CO)O2)c(=O)nc1N` was greater than 100 µg/mL; that for `COC(=O)/C=C/C=C/c1cn([C@H]2C[C@H](O)[C@@H](CO)O2)c(=O)[nH]c1=O` was greater than 100 µg/mL; that for `C=C(Cl)Cc1cn([C@H]2C[C@H](O)[C@@H](CO)O2)c(=O)[nH]c1=O` was 50 µg/mL (≈ 165 µM). The same measure, in the same setting: the value for `C=CCc1cn([C@H]2C[C@H](O)[C@@H](CO)O2)c(=O)[nH]c1=O` was 100 µg/mL (≈ 373 µM); that for `O=c1[nH]c(=O)n([C@H]2C[C@H](O)[C@@H](CO)O2)cc1C=C(Br)Br` was 0.1 µg/mL (≈ 0.243 µM); that for `COC(=O)/C=C/c1cn([C@H]2C[C@H](O)[C@@H](CO)O2)c(=O)[nH]c1=O` was 10 µg/mL (≈ 32 µM).
